Test results as given in ChEMBL document CHEMBL2407075, “Sulphonamido-quinoxalines: search for anticancer agent” (Eur J Med Chem, 2013).

What was measured:
Assay type in all cases: functional
MDA-MB-468 = test: Growth inhibition of human MDA-MB-468 cells at 10 uM after 48 hrs by sulforhodamine B assay; settings: MDA-MB-468, 48 h, read-out: GI
How it was run: (§1)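 Single-dose screen at 10 µM across the NCI 60 panel. Cells in RPMI 1640 with 5% FBS and 2 mM L-glutamine, plated at 5000–40,000/well and preincubated 24 h at 37 °C, 5% CO2. Drug in DMSO, 48 h exposure. Fixed with TCA, stained with SRB, A515 read. Percent growth is taken relative to untreated control, and inhibition is 100 minus growth.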

BT-549 = test: Growth inhibition of human BT549 cells at 10 uM after 48 hrs by sulforhodamine B assay; settings: BT-549, 48 h, read-out: GI
How it was run: (§2)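 Single-dose NCI-60 prescreen at 10 µM for 48 h at 37 °C and 5% CO2, using cells grown in RPMI 1640 with 5% FBS and 2 mM glutamine. Protein was measured by SRB after TCA fixation: 10% final for adherent lines, 16% for suspension lines. Absorbance was read at 515 nm. Percent growth inhibition was obtained by subtracting percent growth from 100.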

T47D = test: Growth inhibition of human T47D cells at 10 uM after 48 hrs by sulforhodamine B assay; settings: read-out: GI; how it was run: as §1
[1] = Growth inhibition of human Hs 578T cells at 10 uM after 48 hrs by sulforhodamine B assay; settings: read-out: GI
How it was run: (§3)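 NCI-60 one-dose primary screen at a single 10 µM concentration. Cells in RPMI 1640 with 5% FBS, preincubated 24 h at 37 °C, 5% CO2. Drug exposure 48 h, then TCA fixation, SRB staining and absorbance at 515 nm. Percent growth calculated against time-zero and untreated control wells, then converted to percent growth inhibition.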

DU-145 = test: Growth inhibition of human DU145 cells at 10 uM after 48 hrs by sulforhodamine B assay; settings: DU-145, 48 h, read-out: GI; how it was run: as §2
UO-31 = test: Growth inhibition of human UO31 cells at 10 uM after 48 hrs by sulforhodamine B assay; settings: UO-31, 48 h, read-out: GI; how it was run: as §1
RXF 393 = test: Growth inhibition of human RXF393 cells at 10 uM after 48 hrs by sulforhodamine B assay; settings: RXF 393, 48 h, read-out: GI; how it was run: as §1
786-0 = test: Growth inhibition of human 786-0 cells at 10 uM after 48 hrs by sulforhodamine B assay; settings: 786-0, 48 h, read-out: GI; how it was run: as §2
[2] = Growth inhibition of human NCI-ADR-RES cells at 10 uM after 48 hrs by sulforhodamine B assay; settings: read-out: GI; how it was run: as §1
OVCAR-4 = test: Growth inhibition of human OVCAR4 cells at 10 uM after 48 hrs by sulforhodamine B assay; settings: OVCAR-4, 48 h, read-out: GI; how it was run: as §1
IGROV-1 = test: Growth inhibition of human IGROV1 cells at 10 uM after 48 hrs by sulforhodamine B assay; settings: IGROV-1, 48 h, read-out: GI; how it was run: as §1
UACC-257 = test: Growth inhibition of human UACC257 cells at 10 uM after 48 hrs by sulforhodamine B assay; settings: UACC-257, 48 h, read-out: GI; how it was run: as §1
SK-MEL-5 = test: Growth inhibition of human SK-MEL-5 cells at 10 uM after 48 hrs by sulforhodamine B assay; settings: SK-MEL-5, 48 h, read-out: GI; how it was run: as §1
SK-MEL-2 = test: Growth inhibition of human SK-MEL-2 cells at 10 uM after 48 hrs by sulforhodamine B assay; settings: SK-MEL-2, 48 h, read-out: GI; how it was run: as §1
Malme-3M = test: Growth inhibition of human MALME-3M cells at 10 uM after 48 hrs by sulforhodamine B assay; settings: read-out: GI; how it was run: as §1
U-251 = test: Growth inhibition of human U251 cells at 10 uM after 48 hrs by sulforhodamine B assay; settings: U-251, 48 h, read-out: GI; how it was run: as §1
LOX IMVI = test: Growth inhibition of human LOXIMVI cells at 10 uM after 48 hrs by sulforhodamine B assay; settings: read-out: GI; how it was run: as §1
SNB-19 = test: Growth inhibition of human SNB19 cells at 10 uM after 48 hrs by sulforhodamine B assay; settings: SNB-19, 48 h, read-out: GI; how it was run: as §1
SF-295 = test: Growth inhibition of human SF295 cells at 10 uM after 48 hrs by sulforhodamine B assay; settings: SF-295, 48 h, read-out: GI; how it was run: as §1
SW-620 = test: Growth inhibition of human SW620 cells at 10 uM after 48 hrs by sulforhodamine B assay; settings: SW-620, 48 h, read-out: GI; how it was run: as §1
HT-29 = test: Growth inhibition of human HT-29 cells at 10 uM after 48 hrs by sulforhodamine B assay; settings: HT-29, 48 h, read-out: GI; how it was run: as §3
KM12 = test: Growth inhibition of human KM12 cells at 10 uM after 48 hrs by sulforhodamine B assay; settings: KM12, 48 h, read-out: GI; how it was run: as §1
HCT-116 = test: Growth inhibition of human HCT116 cells at 10 uM after 48 hrs by sulforhodamine B assay; settings: HCT-116, 48 h, read-out: GI; how it was run: as §3
HCT-15 = test: Growth inhibition of human HCT15 cells at 10 uM after 48 hrs by sulforhodamine B assay; settings: HCT-15, 48 h, read-out: GI; how it was run: as §3
[3] = Growth inhibition of human HCC2998 cells at 10 uM after 48 hrs by sulforhodamine B assay; settings: HCC 2998, 48 h, read-out: GI; how it was run: as §3
NCI-H522 = test: Growth inhibition of human NCI-H522 cells at 10 uM after 48 hrs by sulforhodamine B assay; settings: NCI-H522, 48 h, read-out: GI; how it was run: as §1
COLO 205 = test: Growth inhibition of human COLO205 cells at 10 uM after 48 hrs by sulforhodamine B assay; settings: COLO 205, 48 h, read-out: GI; how it was run: as §2
NCI-H460 = test: Growth inhibition of human NCI-H460 cells at 10 uM after 48 hrs by sulforhodamine B assay; settings: NCI-H460, 48 h, read-out: GI; how it was run: as §1
HOP-62 = test: Growth inhibition of human HOP62 cells at 10 uM after 48 hrs by sulforhodamine B assay; settings: HOP-62, 48 h, read-out: GI; how it was run: as §3
NCI-H23 = test: Growth inhibition of human NCI-H23 cells at 10 uM after 48 hrs by sulforhodamine B assay; settings: NCI-H23, 48 h, read-out: GI; how it was run: as §1
SR = test: Growth inhibition of human SR cells at 10 uM after 48 hrs by sulforhodamine B assay; settings: read-out: GI; how it was run: as §1
A549 = test: Growth inhibition of human A549/ATCC cells at 10 uM after 48 hrs by sulforhodamine B assay; settings: A549, 48 h, read-out: GI; how it was run: as §2
HL-60(TB) = test: Growth inhibition of human HL-60(TB) cells at 10 uM after 48 hrs by sulforhodamine B assay; settings: HL-60, 48 h, read-out: GI
How it was run: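 Single-dose NCI-60 primary screen at 10 µM, 48 h exposure, SRB read-out. Growth percentage of treated versus untreated cells was recorded and given as percent inhibition by subtraction.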

Row | SMILES | inhibition of growth at 10 µM (MDA-MB-468) [%] | inhibition of growth at 10 µM (BT-549) [%] | inhibition of growth at 10 µM (T47D) [%] | inhibition of growth at 10 µM [1] [%] | inhibition of growth at 10 µM (DU-145) [%] | inhibition of growth at 10 µM (UO-31) [%] | inhibition of growth at 10 µM (RXF 393) [%] | inhibition of growth at 10 µM (786-0) [%] | inhibition of growth at 10 µM [2] [%] | inhibition of growth at 10 µM (OVCAR-4) [%] | inhibition of growth at 10 µM (IGROV-1) [%] | inhibition of growth at 10 µM (UACC-257) [%] | inhibition of growth at 10 µM (SK-MEL-5) [%] | inhibition of growth at 10 µM (SK-MEL-2) [%] | inhibition of growth at 10 µM (Malme-3M) [%] | inhibition of growth at 10 µM (U-251) [%] | inhibition of growth at 10 µM (LOX IMVI) [%] | inhibition of growth at 10 µM (SNB-19) [%] | inhibition of growth at 10 µM (SF-295) [%] | inhibition of growth at 10 µM (SW-620) [%] | further results
1 | O=C(NS(=O)(=O)c1ccc2nc(-c3ccccc3)c(-c3ccccc3)nc2c1)c1ccccc1 | 40.2 | 7.67 | 57.5 | 17 | 6.85 | 15.2 | 39.1 | 16.5 | 27.5 | 16.5 | 16.5 | 15.2 | 48.9 | 15.8 | 7.67 | 21.6 | 20.5 | 22 | 21 | 17.4 | inhibition of growth at 10 µM (HT-29): 48.4%; inhibition of growth at 10 µM (KM12): 21%; inhibition of growth at 10 µM (HCT-116): 36.7%; inhibition of growth at 10 µM (HCT-15): 44.9%; inhibition of growth at 10 µM [3]: 15.3%; inhibition of growth at 10 µM (NCI-H522): 23.5%; inhibition of growth at 10 µM (COLO 205): 19.5%; inhibition of growth at 10 µM (NCI-H460): 32%; inhibition of growth at 10 µM (HOP-62): 2.87%; inhibition of growth at 10 µM (NCI-H23): 19.6%; inhibition of growth at 10 µM (SR): 71.1%; inhibition of growth at 10 µM (A549): 21.1%; inhibition of growth at 10 µM (HL-60(TB)): 49.4%
2 | O=S(=O)(Nc1cccc2ccccc12)c1ccc2nc(-c3ccccc3)c(-c3ccccc3)nc2c1 | 54.9 | 32.6 | 49.4 | 24 | 10.9 | 17.9 | 48.6 | 4.34 | 22.6 | 31.2 | 1.78 | 21.7 | 48.6 | 14.9 | 9.98 | 7.23 | 32.9 | 9.78 | 3.88 | 26.8 | inhibition of growth at 10 µM (HT-29): 82.5%; inhibition of growth at 10 µM (KM12): 29.9%; inhibition of growth at 10 µM (HCT-116): 49.9%; inhibition of growth at 10 µM (HCT-15): 34.3%; inhibition of growth at 10 µM [3]: 4.56%; inhibition of growth at 10 µM (NCI-H522): 47.8%; inhibition of growth at 10 µM (COLO 205): 27.9%; inhibition of growth at 10 µM (NCI-H460): 23.6%; inhibition of growth at 10 µM (HOP-62): 2.24%; inhibition of growth at 10 µM (NCI-H23): 21.3%; inhibition of growth at 10 µM (SR): 81.1%; inhibition of growth at 10 µM (A549): 15.3%; inhibition of growth at 10 µM (HL-60(TB)): 71%
